22 compounds from ChEMBL document CHEMBL4715912, “Discovery of a novel series of indolinylpyrimidine-based GPR119 agonists: Elimination of ether-a-go-go-related gene liability using a hydrogen bond acceptor-focused approach” (Bioorg Med Chem, 2021) can be followed below.

What is called inhibition is the drop in the measured response relative to a control, in per cent. What is called logD is the decadic logarithm of the distribution of all forms, ionised or not, between an organic phase and buffer at a given pH. Lower therefore signals lower lipophilicity. In general, EC50 refers to the concentration at which the effect is half-maximal. Lower therefore signals a more potent agent. What is called clearance is the volume of plasma or blood freed of the substance per unit of time. A higher clearance goes with a high capacity for elimination.

The target in data set [1] is T1, hERG (KCNH2) (Homo sapiens, UniProt Q12809). The data set can be described thus: (§1) Inhibition of human ERG expressed in CHO cells at 10 uM incubated for 5 mins by patch-clamp assay relative to control. Format: cell-based. The conditions noted are these: CHO cells expressing human ERG. The method, boiled down: (§2)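 hERG-expressing CHO cells grown at 32 °C, recorded by population patch clamp after amphotericin B perforation; PBS with Ca/Mg outside, KCl/EGTA/HEPES pH 7.3 inside. Holding −80 mV, step to 40 mV 2 s, then −50 mV 2 s; peak tail current before and after 5 min compound exposure. Percent inhibition = 100 − post/pre × 100; mean ± SD, n = 4.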
T1 sequence (Q12809 whole entry): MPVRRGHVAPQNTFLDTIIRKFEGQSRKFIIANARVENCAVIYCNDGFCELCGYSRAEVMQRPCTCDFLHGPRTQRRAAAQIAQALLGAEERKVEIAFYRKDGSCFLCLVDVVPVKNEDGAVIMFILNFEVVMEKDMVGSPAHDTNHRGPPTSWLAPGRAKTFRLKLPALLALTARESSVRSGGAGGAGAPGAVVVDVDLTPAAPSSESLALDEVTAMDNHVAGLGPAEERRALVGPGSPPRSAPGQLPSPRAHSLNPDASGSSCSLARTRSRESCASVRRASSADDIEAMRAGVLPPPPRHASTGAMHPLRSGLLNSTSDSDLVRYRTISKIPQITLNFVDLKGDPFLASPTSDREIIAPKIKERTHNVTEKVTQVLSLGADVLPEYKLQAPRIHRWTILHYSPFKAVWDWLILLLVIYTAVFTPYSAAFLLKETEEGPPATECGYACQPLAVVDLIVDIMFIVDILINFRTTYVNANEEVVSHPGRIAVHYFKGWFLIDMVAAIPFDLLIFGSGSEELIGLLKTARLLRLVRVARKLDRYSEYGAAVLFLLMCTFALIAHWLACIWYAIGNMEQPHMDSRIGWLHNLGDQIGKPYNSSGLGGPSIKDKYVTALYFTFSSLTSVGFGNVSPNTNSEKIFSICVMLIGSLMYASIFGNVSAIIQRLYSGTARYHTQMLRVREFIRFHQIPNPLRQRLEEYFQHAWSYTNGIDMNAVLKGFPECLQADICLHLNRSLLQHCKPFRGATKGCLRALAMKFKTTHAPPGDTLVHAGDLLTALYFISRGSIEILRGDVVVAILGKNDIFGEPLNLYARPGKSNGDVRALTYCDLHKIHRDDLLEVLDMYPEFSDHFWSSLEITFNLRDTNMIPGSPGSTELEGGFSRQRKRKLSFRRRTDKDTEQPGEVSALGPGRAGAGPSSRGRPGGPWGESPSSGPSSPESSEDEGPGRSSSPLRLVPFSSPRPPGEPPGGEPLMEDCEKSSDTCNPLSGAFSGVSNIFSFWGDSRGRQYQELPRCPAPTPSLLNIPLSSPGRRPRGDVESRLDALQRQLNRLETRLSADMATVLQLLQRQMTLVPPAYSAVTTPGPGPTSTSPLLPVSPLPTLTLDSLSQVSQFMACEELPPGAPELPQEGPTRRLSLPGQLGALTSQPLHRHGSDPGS
A general note: In patch-clamp work, channel activity is measured electrically.

The nature of data set [2]: Partition coefficient, logD between 1-octanol and pH 7.4 aqueous buffer by chromatographic analysis. In kind it is physicochemical. As to conditions: 1-octanol/pH 7.4 aqueous buffer. In short, it runs like this:
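LogD at pH 7.4, octanol/aqueous buffer partition, estimated by a chromatographic method adapted from a published procedure.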

The target in data set [3] is T2, Glucose-dependent insulinotropic receptor (Homo sapiens, UniProt Q8TDV5).
T2 sequence (Q8TDV5 whole entry): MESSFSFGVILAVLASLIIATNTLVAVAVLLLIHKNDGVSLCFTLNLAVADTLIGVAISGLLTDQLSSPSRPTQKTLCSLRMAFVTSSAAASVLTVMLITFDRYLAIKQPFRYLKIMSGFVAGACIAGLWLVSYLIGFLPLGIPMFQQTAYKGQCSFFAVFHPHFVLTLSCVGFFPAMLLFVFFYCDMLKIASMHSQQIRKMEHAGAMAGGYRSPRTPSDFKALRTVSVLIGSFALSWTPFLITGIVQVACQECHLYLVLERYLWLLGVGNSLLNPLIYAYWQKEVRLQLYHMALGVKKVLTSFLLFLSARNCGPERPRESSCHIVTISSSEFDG
The data set can be described thus: Agonist activity at human GPR119 expressed in CHO cells co-expressing cyclic AMP response element incubated for 2 hrs by steady-glo luciferase assay. In kind it is cell-based. In short, it runs like this: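 CHO cells stably expressing human GPR119, seeded at 10,000 cells/well in MEM α with 500 µg/mL Geneticin overnight, then exposed to graded compound concentrations in MEM α/20 mmol/L HEPES/0.1% BSA for 2 h. cAMP-driven luciferase read with Steady-Glo. Response normalized between vehicle and a 10 µM reference agonist; EC50 as mean of n = 2.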

Data set [4] is described as follows: Intrinsic clearance in rat liver microsomes at 1 uM measured after 15 to 30 mins in presence of NADPH generating system by LC/MS/MS analysis. In kind it is ADME, Microsome. As to conditions: time 15-30 min, read-out: CLH. In short, it runs like this: (§3)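 Human or rat liver microsomes at 0.2 mg/mL protein in 50 mM potassium phosphate pH 7.4 with 1 µM compound; reaction started with NADPH-generating system (5 mM MgCl2, 5 mM glucose-6-phosphate, 0.5 mM β-NADP+, 1.5 units/mL G6PDH). Stopped with acetonitrile at 15 and 30 min, parent by LC/MS/MS; rate from concentration–time slope, expressed as µL/min/mg.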
On the technique in general: Microsomes from liver hold many membrane-bound enzymes, among them those of drug oxidation.

Data set [5] is described as follows: Intrinsic clearance in human liver microsomes at 1 uM measured after 15 to 30 mins in presence of NADPH generating system by LC/MS/MS analysis. In kind it is ADME, Microsome. As to conditions: time 15-30 min, read-out: CLH. In short, it runs like this: as §3
For data set [6], the target named is Voltage-gated inwardly rectifying potassium channel KCNH2 (Homo sapiens, UniProt Q12809). The data set is described as §1. In kind it is cell-based. The conditions noted are these: cho, 5 min, 10 µM. The method, boiled down:
as §2

Data set [7] in a line: Total clearance in rat at 0.1 mg/kg, iv by LC/MS/MS analysis. In kind it is ADME, organism-based. As to conditions: in vivo. In short, it runs like this:
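Cassette intravenous dosing at 0.1 mg/kg to non-fasted animals. Plasma taken from blood samples, deproteinized and centrifuged, and compound levels in supernatant quantified by LC/MS/MS.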

For data set [8], the target named is T1, hERG (KCNH2). Briefly: Inhibition of human ERG expressed in CHO cells at 30 uM incubated for 5 mins by patch-clamp assay relative to control. Format: cell-based. The conditions noted are these: CHO cells expressing human ERG. The method, boiled down: as §2

Chain of Voltage-gated inwardly rectifying potassium channel KCNH2 (Q12809 whole entry): as the sequence (Q12809 whole entry) above

As to `CC(C)c1noc(N2CCC(Oc3cc(N4CCc5cc(N6CCCC6=O)ccc54)ncn3)CC2)n1`, at hERG (KCNH2) [1], the inhibition at 5 min, 10 µM stood at 20%. In data set [2], this compound registered a logD of 3.7. Also, the concentration giving a half-maximal response (EC50) in data set [3] is 33 nM. Also, the microsomal CLint at 1 µM in data set [4] is 138 µL/min/mg.
In the same order, the values of `CC(C)c1noc(N2CCC(Oc3cc(N4CCc5cc(N6CCCC(O)C6=O)ccc54)ncn3)CC2)n1` (racemic) are 20%, 3.3, 17 nM and 4 µL/min/mg.
In the case of `CC(C)c1noc(N2CCC(Oc3cc(N4CCc5cc(N6CC(O)CCC6=O)ccc54)ncn3)CC2)n1` (racemic), the microsomal CLint at 1 µM in data set [5] came to 1 µL/min/mg; in data set [4] it was 7 µL/min/mg. Besides, the inhibition at 5 min, 10 µM at hERG (KCNH2) [1] is 18%. Further, in data set [2], the log distribution coefficient (logD) worked out at 2.6. Moreover, the midpoint of the response in data set [3], the EC50, lay at 90 nM.
As for `CC(C)SC(=O)N1CCC(Oc2cc(N3CCc4cc([S+]([O-])CCO)ccc43)ncn2)CC1` (stereo in doubt; form 1), the “inhibition (INH)” value in data set [6] is recorded as 44%. The compound further came in with an EC50 in data set [3] of 57 nM.
In the case of `CC(C)c1noc(N2CCC(Oc3cc(N4CCc5cc(N6CCC[C@@H](O)C6=O)ccc54)ncn3)CC2)n1`, at hERG (KCNH2) [1], the inhibition at 5 min, 10 µM stood at 23%. In data set [2], this compound had a logD of 3.3. Further, the half-maximal effective concentration (EC50) in data set [3] stood at 25 nM. For the same compound, the clearance in data set [7] is 6.25 mL/min/kg.
On to `CC(C)c1noc(N2CCC(Oc3cc(N4CCc5cc(S(C)(=O)=O)ccc54)ncn3)CC2)n1`, for which, in data set [5], the microsomal CLint at 1 µM amounted to 69 µL/min/mg. Besides, at hERG (KCNH2) [1], the inhibition at 5 min, 10 µM worked out at 106%. The same compound gave a clearance in data set [7] of 3.83 mL/min/kg.
`CC(C)SC(=O)N1CCC(Oc2cc(N3CCc4cc(S(C)(=O)=O)ccc43)ncn2)CC1`: on hERG (KCNH2) [1], the inhibition at 5 min, 10 µM amounted to 89%. The same compound showed a logD in data set [2] of 3.6. For the same compound, the midpoint of the response in data set [3], the EC50, lay at 3.2 nM.
Turning to `CC(C)c1noc(N2CCC(Oc3cc(N4CCc5cc([S+]([O-])CCO)ccc54)ncn3)CC2)n1` (racemic), the inhibition at 5 min, 10 µM against hERG (KCNH2) [1] worked out at 107%. In data set [2], this compound displayed a pH-dependent lipophilicity (logD) of 2.7. In data set [3], this compound registered an EC50 of 48 nM.
In the case of `CC(C)SC(=O)N1CCC(Oc2cc(N3CCc4cc([S+]([O-])CCO)ccc43)ncn2)CC1` (stereo in doubt; form 2), the “inhibition (INH)” value in data set [6] is reported as 101%. In addition, the logD in data set [2] was 3.3. In addition, a half-maximal response in data set [3] (EC50) required 9.7 nM.
For `CCc1cnc(N2CCC(C(C)COC(=O)N3CCc4cc(S(C)(=O)=O)cc(F)c43)CC2)nc1` (centres undefined), the microsomal CLint at 1 µM in data set [5] was determined as 329 µL/min/mg; in data set [4], 365 µL/min/mg. Further, the inhibition at 5 min, 10 µM against hERG (KCNH2) [1] came out at 75%. The compound also gave a clearance in data set [7] of 47.7 mL/min/kg.
On to `CC(=O)N(C)c1ccc2c(c1)CCN2c1cc(OC2CCN(c3nc(C(C)C)no3)CC2)ncn1`, for which the microsomal CLint at 1 µM came out at 173 µL/min/mg in data set [5] and 17 µL/min/mg in data set [4]. For the same compound, the inhibition at 5 min, 10 µM at hERG (KCNH2) [1] was 66%. Further, in data set [2], the logD was determined as 3.7. In data set [3], this compound yielded an EC50 of 75 nM. For the same compound, the inhibition at 5 min, 30 µM against hERG (KCNH2) [8] was 108%.
On to `CC(C)c1noc(N2CCC(Oc3cc(N4CCc5cc(N6CCCNS6(=O)=O)ccc54)ncn3)CC2)n1`, for which the figures for the microsomal CLint at 1 µM in data set [5] and in data set [4] were 79 µL/min/mg and 21 µL/min/mg, respectively. On hERG (KCNH2) [1], the inhibition at 5 min, 10 µM came out at 20%. This compound also returned a logD in data set [2] of 3.2. In addition, the midpoint of the response in data set [3], the EC50, lay at 24 nM.
For `CC(C)SC(=O)N1CCC(Oc2cc(N3CCc4ccccc43)ncn2)CC1`, at hERG (KCNH2) [1], the inhibition at 5 min, 10 µM amounted to 14%. In addition, in data set [2], the logD is 5.3. Also, the concentration for a half-maximal effect (EC50) in data set [3] is > 10000 nM. Moreover, the inhibition at 5 min, 30 µM against hERG (KCNH2) [8] stood at 16%.
Regarding `CC(C)c1noc(N2CCC(Oc3cc(N4CCc5cc(N6CCOCC6=O)ccc54)ncn3)CC2)n1`, the microsomal CLint at 1 µM in data set [5] was determined as 27 µL/min/mg; in data set [4], 46 µL/min/mg. Further, at hERG (KCNH2) [1], the inhibition at 5 min, 10 µM was 54%. The same compound registered a pH-dependent lipophilicity (logD) in data set [2] of 3.1. Also, the concentration giving a half-maximal response (EC50) in data set [3] was 15 nM.
As for `CC(C)SC(=O)N1CCC(Oc2cc(N3CCc4cc([S+]([O-])CCO)ccc43)ncn2)CC1` (racemic), the “inhibition (INH)” value in data set [6] stood at 95%. In data set [3], this compound showed an EC50 of 14 nM.
Take `CC(C)OC(=O)N1CCC(Oc2cc(N3CCc4cc(S(C)(=O)=O)ccc43)ncn2)CC1`: on hERG (KCNH2) [1], the inhibition at 5 min, 10 µM turned out to be 84%.
With `CC(C)c1noc(N2CCC(Oc3cc(N4CCc5cc(N6CCNCC6=O)ccc54)ncn3)CC2)n1`, at hERG (KCNH2) [1], the inhibition at 5 min, 10 µM is 15%. This compound registered a logD in data set [2] of 2.7. In data set [3], it took 36 nM to reach a half-maximal effect (EC50). In addition, the microsomal CLint at 1 µM in data set [4] came out at 98 µL/min/mg.
On to `CC(C)c1noc(N2CCC(Oc3cc(N4CCc5cc(N6CCCCC6=O)ccc54)ncn3)CC2)n1`, for which the inhibition at 5 min, 10 µM against hERG (KCNH2) [1] came out at 31%. This compound also gave a logD in data set [2] of 3.8. The EC50 in data set [3] turned out to be 17 nM. For the same compound, in data set [4], the microsomal CLint at 1 µM was 13 µL/min/mg.
For the compound `CC(C)c1noc(N2CCC(Oc3cc(N4CCc5cc(S(=O)(=O)CCO)ccc54)ncn3)CC2)n1`, the inhibition at 5 min, 10 µM against hERG (KCNH2) [1] amounted to 102%. In data set [2], this compound came in with a logD of 2.7. For the same compound, the concentration for a half-maximal effect (EC50) in data set [3] was 41 nM.
`CC(C)c1noc(N2CCC(Oc3cc(N4CCc5cc(N6CCCS6(=O)=O)ccc54)ncn3)CC2)n1`: the results for the microsomal CLint at 1 µM in data set [5] and in data set [4] were 18 µL/min/mg and 1 µL/min/mg, respectively. For the same compound, the inhibition at 5 min, 10 µM against hERG (KCNH2) [1] was found to be 19%. Besides, in data set [2], the logD stood at 3.2. Moreover, the EC50 in data set [3] was found to be 9.7 nM.
With `CC(C)c1noc(N2CCC(Oc3cc(N4CCc5cc(C6CCCCC6=O)ccc54)ncn3)CC2)n1` (racemic), the microsomal CLint at 1 µM came out at 78 µL/min/mg in data set [5] and 141 µL/min/mg in data set [4]. Further, the inhibition at 5 min, 10 µM against hERG (KCNH2) [1] is 13%. Moreover, in data set [2], the log distribution coefficient (logD) worked out at 4.7. Besides, in data set [3], the EC50 amounted to 48 nM.
For `CC(C)c1noc(N2CCC(Oc3cc(N4CCc5cc(N6CCC(O)CC6=O)ccc54)ncn3)CC2)n1` (racemic), the microsomal CLint at 1 µM is 4 µL/min/mg in data set [5] and 13 µL/min/mg in data set [4]. The inhibition at 5 min, 10 µM against hERG (KCNH2) [1] is 18%. Moreover, the logD in data set [2] turned out to be 2.8. This compound registered a concentration for a half-maximal effect (EC50) in data set [3] of 89 nM.
